Screening results as filed in PubChem.
b-catenin transl: modulators of beta-catenin nuclear translocation, primary screen, imaging, HeLa cells, immunofluorescence, high-content; nuclear translocation activity, % at 5 µM; 190,000 tested, 0.3% active; AID 1665, 2009;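 active = nuclear translocation activity above 50% at 5 µM, with a well cell count of 50 or more; inconclusive = wells under 50 cells across six images, flagged as toxic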;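 note: per-cell ratio of nuclear to cytoplasmic median beta-catenin stain intensity; plate controls were DMSO negative control for no effect and GSK-3 inhibitor IX positive control for full effect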
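Assay system: human HeLa cells, native beta-catenin; doses: 5 µM primary, 0.02–20 µM confirmation; incubation: compound treatment 24 h, 37°C, 5% CO2; technique: fluorescence imaging of beta-catenin antibody stain plus DAPI; measure: % activation, nuclear-to-cytoplasmic median beta-catenin signal ratio per cell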
Furin inh: human furin inhibitors, primary screen, biochemical, fluorescence intensity; purified furin, fluorogenic substrate cleavage; AID 463115, 2010; P09958; inhibition, % at 20 µM or 30 µM; 220,000 tested, 0.061% active; in the data active = inhibition above about 25%
Target sequence (P09958 108-714 limits assumed): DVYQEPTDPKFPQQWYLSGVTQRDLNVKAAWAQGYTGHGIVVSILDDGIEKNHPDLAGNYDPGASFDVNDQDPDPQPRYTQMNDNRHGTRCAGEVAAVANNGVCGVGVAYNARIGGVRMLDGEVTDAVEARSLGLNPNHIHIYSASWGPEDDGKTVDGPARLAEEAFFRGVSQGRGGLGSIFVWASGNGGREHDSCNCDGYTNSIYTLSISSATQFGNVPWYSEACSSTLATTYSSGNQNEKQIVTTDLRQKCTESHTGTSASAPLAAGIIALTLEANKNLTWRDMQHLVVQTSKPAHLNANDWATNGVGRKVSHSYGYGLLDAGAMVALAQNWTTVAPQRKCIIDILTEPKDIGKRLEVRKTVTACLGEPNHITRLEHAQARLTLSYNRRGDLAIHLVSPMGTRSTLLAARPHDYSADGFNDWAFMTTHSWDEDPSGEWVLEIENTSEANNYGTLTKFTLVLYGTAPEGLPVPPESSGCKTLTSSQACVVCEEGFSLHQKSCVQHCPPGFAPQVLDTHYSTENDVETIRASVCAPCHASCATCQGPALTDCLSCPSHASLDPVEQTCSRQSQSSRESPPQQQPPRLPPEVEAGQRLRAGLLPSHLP
HSV augment: enhancers of HSV replication in host cells, fold increase, host cell viability; HSV replication augmentation in cells; maximum fold increase; 220,000 tested, 0.005% active; in the data active = maximum fold increase above about 1.5; inconclusive = no clear call, values can overlap the other calls; tested in PC3 cells
Autophagy HCS: autophagy modulators in MEF cells, primary screen, imaging, high-content, MEF GFP-LC3 | MEF GFP-LC3 puncta imaging; test concentration mostly 10 µM | calls only at 10 µM (by protocol) | 190,000 tested, 0.98% active;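 active = percentage of spot-positive cells more than 3 SD above its plate mean, without a fluorescence outlier flag or 80% toxicity; inconclusive = no clear call, values can overlap the other calls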;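 note: spot-positive cell cutoff set from DMSO-treated cells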
MT stabilizer: microtubule stabilizers in HeLa cells, primary screen, imaging, high-content imaging | 200,000 tested, 0.83% active | HeLa tubulin immunostaining HCS, 24 h; share of cells brighter than vehicle mean+2SD | AID 2205, 2009 | % tubulin-high responders, % at 10 µM;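 active = plate Z-score above 3 for both tubulin-high and condensed-nucleus cell shares, with cell loss under 80%, at 10 µM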;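 note: anti alpha tubulin signal scored within the nucleus-defined area of each cell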
Insulin prom up: insulin promoter activators in MIN6 cells, imaging, high-content screening, mouse beta cells; MIN6 insulin promoter-GFP reporter; stronger effect = higher value; z-score at 5 µM; 190,000 tested, 0.3% active; AID 1625, 2009;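 active = z-score above 3 at 5 µM with at least 500 cells counted in the well; inconclusive = wells under 500 cells, flagged as cytotoxic or low count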
* hit, by the source's call. Most compounds without a hit are left out; they make up all but 1.9% or so of the library.

How did CCCN1C(=O)/C(=C/c2ccc(N3CCCC3)c(C)c2)NC1=S do in these assays?
Furin inh: 5.5; HSV augment: inconclusive; Autophagy HCS: active; MT stabilizer: 1.8

How did COc1cccc(-c2cc(C(=O)Nc3cccnc3)no2)c1 do in these assays?
b-catenin transl: 111.3*; Furin inh: -28.5; HSV augment: inactive; Autophagy HCS: inactive; MT stabilizer: 8.6; Insulin prom up: -0.18

How did Cc1ccc(NC(=O)c2c(C)nn(-c3ccccc3)c2Cl)cc1 do in these assays?
b-catenin transl: 1.6; Furin inh: -8.7; HSV augment: inactive; Autophagy HCS: inactive; MT stabilizer: 3.4; Insulin prom up: -0.84

How did COc1ccc(S(=O)(=O)N2CCN(Cc3cccc(Cl)c3)CC2)cc1 do in these assays?
b-catenin transl: 3.1; Furin inh: -21.3; HSV augment: inactive; Autophagy HCS: inactive; MT stabilizer: 2.5; Insulin prom up: -0.34

How did CCOC(=O)/C(=C\c1cccnc1)C(=O)c1cc(C(C)=O)c(Nc2ccccc2)s1 do in these assays?
b-catenin transl: -2.9; Furin inh: -17.1; HSV augment: inactive; Autophagy HCS: active; MT stabilizer: 0.6; Insulin prom up: -1.27

How did O=C(CN1C(=O)C2C3C=CC(C3)C2C1=O)NCc1ccc2c(c1)OCO2 (centres undefined) do in these assays?
b-catenin transl: -1.4; Furin inh: 27.3*; HSV augment: inactive; Autophagy HCS: inactive; MT stabilizer: 2.2; Insulin prom up: 0.4

What do the screens show for `COc1cc(NC(=S)NC(=O)c2ccccc2F)ccc1NC(=O)c1ccco1`?
b-catenin transl: 0.2; Furin inh: -15.7; HSV augment: inactive; Autophagy HCS: inactive; MT stabilizer: 15.4*; Insulin prom up: -0.76

Results for O=C(Nc1ccc([N+](=O)[O-])cc1)c1cncc(Br)c1 ?
b-catenin transl: -0.8; Furin inh: -5.6; HSV augment: inactive; Autophagy HCS: inactive; MT stabilizer: 4.9; Insulin prom up: 0.21

Results for Clc1ccc(C2=CSC3=NCCN23)cc1Cl ?
b-catenin transl: -3.5; Furin inh: -20.4; HSV augment: inactive; Autophagy HCS: active; MT stabilizer: 2.3; Insulin prom up: -0.24

How did Cc1ccc(NS(=O)(=O)c2cc(NC(=O)c3ccc4c(c3)NC(=O)CS4)ccc2Cl)c(C)c1 do in these assays?
b-catenin transl: 2.1; Furin inh: -11.6; HSV augment: inactive; Autophagy HCS: inactive; MT stabilizer: 2.8; Insulin prom up: -2.45

What do the screens show for `COc1ccc(S(=O)(=O)Nc2cc3c4c(oc3c3ccccc23)CCCC4=O)cc1`?
b-catenin transl: -1.3; Furin inh: -7.4; HSV augment: inactive; Autophagy HCS: inactive; MT stabilizer: 24.9*; Insulin prom up: 0.67

Results for CCOc1ccc(S(=O)(=O)Nc2cccc(OC)c2)cc1 ?
Furin inh: -10.8; HSV augment: inactive; Autophagy HCS: inactive; MT stabilizer: 16.2*; Insulin prom up: 1.19

What do the screens show for `O=S(=O)(/C(=C/c1ccc(C(F)(F)F)cc1)c1nc2ccccc2[nH]1)c1ccccc1`?
b-catenin transl: 38.3; Furin inh: -17.5; HSV augment: inactive; Autophagy HCS: inactive; MT stabilizer: 54.0; Insulin prom up: inconclusive

How did CCOC(=O)Cc1csc(NC(=O)c2ccc(Cl)nc2)n1 do in these assays?
b-catenin transl: 1.3; Furin inh: -10.5; HSV augment: inactive; Autophagy HCS: inactive; MT stabilizer: 36.8*; Insulin prom up: -0.25

What do the screens show for `CCc1ccc(N/C(SC)=C(/C#N)C(N)=O)cc1`?
b-catenin transl: 0.3; Furin inh: -15.4; HSV augment: inactive; Autophagy HCS: inactive; MT stabilizer: 3.3; Insulin prom up: 0.47

How did CCCCN1CCCC1CNC(=O)c1cc(C#N)c2ccccc2c1OC (centres undefined) do in these assays?
b-catenin transl: -2.1; HSV augment: inactive; Insulin prom up: 0.65

What do the screens show for `COc1ccccc1-n1cnnc1SCC(=O)Nc1cc(C)on1`?
b-catenin transl: 0.9; Furin inh: -19.8; HSV augment: inactive; Autophagy HCS: inactive; MT stabilizer: 16.6*
